# ChEMBL document CHEMBL2158002, “Small-molecular inhibitors of Ca²⁺-induced mitochondrial permeability transition (MPT) derived from muscle relaxant dantrolene” (2012)
# System: HL-60
# Assay: Inhibition of Ca2+-induced mitochondrial permeability transition in human HL60 cells at 50 uM after 40 mins relative to control
# Assay type: functional
# Conditions: HL-60, 40 min
# In short: (§1)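 Mitochondria were isolated from human leukaemia HL-60 cells, which were grown in RPMI1640 with 5% heat-inactivated FBS and penicillin/streptomycin at 37 °C under 5% CO2. Swelling was then triggered with 250 µM CaCl2 (final) and followed as the change in OD540 at 30 °C. Inhibition % at 40 min was scaled between no-CaCl2 (100%) and CaCl2-only (0%) controls.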
row,Structure (SMILES),inhibition at 50 µM
1,Nc1cccc(CN2C(=O)CN(NC(=O)c3ccc(-c4cc(Cl)cc(Cl)c4)o3)C2=O)c1,48%
2,Nc1cccc(CN2C(=O)CN(NC(=O)c3ccc(-c4ccc(Cl)cc4)o3)C2=O)c1,20%
3,Nc1cccc(CN2C(=O)CN(NC(=O)c3ccc(-c4cccc(Br)c4)o3)C2=O)c1,11%
4,Nc1cccc(CN2C(=O)CN(NC(=O)c3ccc(-c4ccccc4)o3)C2=O)c1,19%
5,Nc1ccc(CN2C(=O)CN(NC(=O)c3ccc(-c4cc(Cl)cc(Cl)c4)o3)C2=O)cc1,46%
6,O=C(NN1CC(=O)N(Cc2cccnc2)C1=O)c1ccc(-c2cc(Cl)cc(Cl)c2)o1,71%
7,O=C(NN1CC(=O)N(Cc2ccncc2)C1=O)c1ccc(-c2cc(Cl)cc(Cl)c2)o1,8.7%

# System: HL-60
# Assay: Inhibition of Ca2+-induced mitochondrial permeability transition in human HL60 cells at 25 uM after 40 mins relative to control
# Assay type: functional
# Conditions: HL-60, 40 min
# In short: as §1
row,Structure (SMILES),inhibition at 25 µM
1,Nc1cccc(CN2C(=O)CN(NC(=O)c3ccc(-c4cc(Cl)cc(Cl)c4)o3)C2=O)c1,35%
2,Nc1cccc(CN2C(=O)CN(NC(=O)c3ccc(-c4cccc(C(F)(F)F)c4)o3)C2=O)c1,6.5%
3,CN1C(=O)CN(/N=C/c2ccc(-c3cccc(Cl)c3)o2)C1=O,6%
4,CN1C(=O)CN(/N=C/c2ccc(-c3cc(Cl)cc(Cl)c3)o2)C1=O,23%
5,CN1C(=O)CN(NC(=O)c2ccc(-c3cccc(Cl)c3)o2)C1=O,2%
6,CN1C(=O)CN(NC(=O)c2ccc(-c3cc(Cl)cc(Cl)c3)o2)C1=O,8.5%
7,Nc1cccc(CN2C(=O)CN(/N=C/c3ccc(-c4cccc(Cl)c4)o3)C2=O)c1,14%
8,Nc1cccc(CN2C(=O)CN(/N=C/c3ccc(-c4cc(Cl)cc(Cl)c4)o3)C2=O)c1,14%
9,Nc1cccc(CN2C(=O)CN(NC(=O)c3ccc(-c4cccc(Cl)c4)o3)C2=O)c1,16%
10,O=C1CN(/N=C/c2ccc(-c3ccc([N+](=O)[O-])cc3)o2)C(=O)N1 [DANTROLENE SODIUM],13%
